Experimental data: ChEMBL document CHEMBL4346763, “Incorporation of a chiral gem-disubstituted nitrogen heterocycle yields an oxazolidinone antibiotic with reduced mitochondrial toxicity” (Bioorg Med Chem Lett, 2019)
≈ marks a conversion by molar mass, not a printed value.

Assays:
Staphylococcus aureus [1] = assay: Antibacterial activity against Staphylococcus aureus JC9213 by CLSI based broth dilution assay; type: functional
[2] = Inhibition of protein synthesis in mitochondria (unknown origin) assessed as [35S]methionine incorporation incubated for 15 to 120 mins by paper disk assay; design: species or system Homo sapiens
Staphylococcus aureus [3] = assay: Antibacterial activity against methicillin-sensitive Staphylococcus aureus ATCC 8235-4 measured after 16 hrs by broth microdilution method; type: functional; conditions: ATCC 8235-4, 16 h
Procedure, shortened: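 Overnight culture diluted 1:200 into plates, sealed, shaken at 150 RPM at 37 °C for 16 h, then OD600 read. MIC defined as the concentration giving at least 90% growth inhibition relative to DMSO-treated wells; μM converted to μg/mL and rounded to nearest integer.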

Staphylococcus aureus [4] = assay: Antibacterial activity against methicillin-sensitive Staphylococcus aureus ATCC 8235-4 at 6 ug/ml measured after 16 hrs by broth microdilution method relative to control; type: functional; conditions: ATCC 8235-4, 16 h
Procedure, shortened: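 Overnight S. aureus 8235-4 culture diluted 1:200 into LB broth containing compound at 4–22 μM in 2 μM steps. Plates sealed and shaken at 150 rpm, 37 °C, 16 h. OD600 read, and growth inhibition expressed relative to DMSO carrier-only wells. μM values converted to μg/mL and rounded to the nearest integer.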

Staphylococcus aureus [5] = assay: Antibacterial activity against methicillin-resistant Staphylococcus aureus ATCC 43300 measured after 18 hrs by broth microdilution method; type: functional; conditions: ATCC 43300, 18 h
Procedure, shortened: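 S. aureus ATCC 43300 grown overnight in cation-adjusted Mueller Hinton broth at 37 °C, diluted 40-fold and regrown 1.5-3 h to mid-log. Inoculum 5×10^5 CFU/mL added to 8-point 1:2 serial dilutions from a top final concentration of 32 μg/mL or 20 μM, DMSO ≤0.5%, in duplicate. Incubated 18 h at 37 °C without shaking.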

[6] = Aqueous solubility of compound; type: physicochemical; conditions: buffer
[7] = Stability in gastric pH assessed as compound remaining after 24 hrs relative to control; type: physicochemical
HepG2 = assay: Cytotoxicity against human HepG2 cells assessed as reduction in cell viability by CellTiter-Glo assay; type: cell-based
Cytochrome P450 1A2 = target: T1, Cytochrome P450 1A2 (Homo sapiens, UniProt P05177); assay: Inhibition of CYP1A2 (unknown origin); type: ADME
T1 sequence (P05177 whole entry): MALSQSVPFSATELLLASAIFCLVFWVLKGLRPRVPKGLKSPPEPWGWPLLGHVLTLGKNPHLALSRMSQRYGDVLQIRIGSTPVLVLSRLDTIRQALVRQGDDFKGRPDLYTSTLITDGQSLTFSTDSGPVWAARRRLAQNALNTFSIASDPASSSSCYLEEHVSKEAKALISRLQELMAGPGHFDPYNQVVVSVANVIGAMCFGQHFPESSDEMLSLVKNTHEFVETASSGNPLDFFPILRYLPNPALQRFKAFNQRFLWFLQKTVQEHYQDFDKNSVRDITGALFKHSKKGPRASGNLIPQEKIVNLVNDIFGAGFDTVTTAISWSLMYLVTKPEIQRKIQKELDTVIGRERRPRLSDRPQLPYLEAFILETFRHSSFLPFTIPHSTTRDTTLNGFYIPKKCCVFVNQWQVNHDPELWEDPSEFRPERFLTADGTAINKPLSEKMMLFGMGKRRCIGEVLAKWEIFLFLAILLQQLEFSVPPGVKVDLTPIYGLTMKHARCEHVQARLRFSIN

Cytochrome P450 2C9 = Cytochrome P450 2C9 (Homo sapiens, UniProt P11712); assay: Inhibition of CYP2C9 (unknown origin); type: ADME
Sequence of Cytochrome P450 2C9 (P11712 whole entry): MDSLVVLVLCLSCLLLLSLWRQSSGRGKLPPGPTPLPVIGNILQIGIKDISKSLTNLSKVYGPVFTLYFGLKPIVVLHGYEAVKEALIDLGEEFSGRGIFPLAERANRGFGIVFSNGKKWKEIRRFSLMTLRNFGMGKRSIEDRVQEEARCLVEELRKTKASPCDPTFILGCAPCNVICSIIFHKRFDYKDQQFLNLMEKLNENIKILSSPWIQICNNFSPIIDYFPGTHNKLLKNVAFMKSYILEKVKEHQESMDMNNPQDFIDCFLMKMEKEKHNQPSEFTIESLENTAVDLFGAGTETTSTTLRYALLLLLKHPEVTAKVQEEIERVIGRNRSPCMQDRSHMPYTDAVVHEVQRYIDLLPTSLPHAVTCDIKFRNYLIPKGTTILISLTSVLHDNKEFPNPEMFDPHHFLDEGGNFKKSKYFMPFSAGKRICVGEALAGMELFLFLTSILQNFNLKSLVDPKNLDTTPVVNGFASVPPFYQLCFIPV

Cytochrome P450 2C19 = Cytochrome P450 2C19 (Homo sapiens, UniProt P33261); assay: Inhibition of CYP2C19 (unknown origin); type: ADME
Sequence of Cytochrome P450 2C19 (P33261 whole entry): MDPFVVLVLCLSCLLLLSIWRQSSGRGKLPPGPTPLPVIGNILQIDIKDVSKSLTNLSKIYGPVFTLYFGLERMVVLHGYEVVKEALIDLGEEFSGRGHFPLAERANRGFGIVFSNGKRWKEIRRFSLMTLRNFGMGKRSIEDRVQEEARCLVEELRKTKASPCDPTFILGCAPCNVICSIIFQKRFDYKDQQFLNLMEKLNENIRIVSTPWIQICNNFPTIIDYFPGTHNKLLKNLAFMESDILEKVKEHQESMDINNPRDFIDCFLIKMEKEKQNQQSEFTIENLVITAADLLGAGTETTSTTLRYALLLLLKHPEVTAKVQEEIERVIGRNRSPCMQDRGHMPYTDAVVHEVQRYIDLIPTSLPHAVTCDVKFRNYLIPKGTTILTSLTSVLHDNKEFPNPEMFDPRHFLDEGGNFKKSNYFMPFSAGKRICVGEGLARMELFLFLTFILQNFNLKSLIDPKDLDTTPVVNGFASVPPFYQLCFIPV

Cytochrome P450 2D6 = Cytochrome P450 2D6 (Homo sapiens, UniProt P10635); assay: Inhibition of CYP2D6 (unknown origin); type: ADME
Sequence of Cytochrome P450 2D6 (P10635 whole entry): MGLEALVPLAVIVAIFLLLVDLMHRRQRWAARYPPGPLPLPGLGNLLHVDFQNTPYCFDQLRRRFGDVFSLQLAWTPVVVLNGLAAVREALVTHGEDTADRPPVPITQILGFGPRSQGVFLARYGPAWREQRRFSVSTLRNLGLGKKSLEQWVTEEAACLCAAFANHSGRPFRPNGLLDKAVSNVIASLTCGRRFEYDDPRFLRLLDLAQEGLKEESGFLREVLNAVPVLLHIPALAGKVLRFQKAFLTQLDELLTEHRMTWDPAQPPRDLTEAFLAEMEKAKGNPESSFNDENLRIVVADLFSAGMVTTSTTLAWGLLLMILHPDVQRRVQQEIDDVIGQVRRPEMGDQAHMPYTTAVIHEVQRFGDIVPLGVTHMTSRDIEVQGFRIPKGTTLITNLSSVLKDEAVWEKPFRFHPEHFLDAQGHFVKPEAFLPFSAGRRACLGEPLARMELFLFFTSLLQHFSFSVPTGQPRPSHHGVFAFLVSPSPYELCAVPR

Cytochrome P450 3A4 = Cytochrome P450 3A4 (Homo sapiens, UniProt P08684); assay: Inhibition of CYP3A4 (unknown origin); type: ADME
Sequence of Cytochrome P450 3A4 (P08684 whole entry): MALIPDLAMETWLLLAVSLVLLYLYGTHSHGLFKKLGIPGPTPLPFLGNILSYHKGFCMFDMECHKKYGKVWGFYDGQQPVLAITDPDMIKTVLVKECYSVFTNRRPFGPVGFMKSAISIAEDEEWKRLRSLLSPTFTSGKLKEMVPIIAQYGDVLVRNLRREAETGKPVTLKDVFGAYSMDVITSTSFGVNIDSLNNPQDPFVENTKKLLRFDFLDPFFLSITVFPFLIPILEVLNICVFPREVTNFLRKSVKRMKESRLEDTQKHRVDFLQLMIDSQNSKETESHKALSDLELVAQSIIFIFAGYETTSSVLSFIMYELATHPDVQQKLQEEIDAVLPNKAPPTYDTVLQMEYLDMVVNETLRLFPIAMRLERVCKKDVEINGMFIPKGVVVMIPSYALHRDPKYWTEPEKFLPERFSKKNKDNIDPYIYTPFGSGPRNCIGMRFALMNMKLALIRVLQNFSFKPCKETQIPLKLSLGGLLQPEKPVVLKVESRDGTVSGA

[8] = Half life in mouse hepatocytes
Staphylococcus aureus [9] = assay: Antibacterial activity against methicillin-resistant Staphylococcus aureus ATCC 43300 at 6 ug/ml measured after 18 hrs by broth microdilution method relative to control; type: functional; conditions: ATCC 43300, 18 h

## CC(=O)NC[C@H]1CN(c2ccc(C3=CCOCC3)c(F)c2)C(=O)O1
Staphylococcus aureus [1]
  MIC: 1 µg/mL (≈ 2.99 µM)
[2]
  IC50: 0.95 µg/mL (≈ 2.84 µM)

## CC(=O)NC[C@H]1CN(c2ccc(-n3cncn3)c(F)c2)C(=O)O1
Staphylococcus aureus [1]
  MIC: 4 µg/mL (≈ 12.5 µM)
[2]
  IC50: 1.7 µg/mL (≈ 5.32 µM)

## C/N=c1\ccc(-c2ccc(N3C[C@H](CNC(C)=O)OC3=O)cc2F)ccc1O
Staphylococcus aureus [1]
  MIC: 2 µg/mL (≈ 5.19 µM)
[2]
  IC50: 0.83 µg/mL (≈ 2.15 µM)

## CC(=O)NC[C@H]1CN(c2ccc(N3CCOC4(CCN(C)C4)C3)c(F)c2)C(=O)O1 (some centres undefined)
Staphylococcus aureus [3]
  MIC: > 32 µg/mL

## CC(=O)NC[C@H]1CN(c2ccc(N3CCOC4(CCOC4)C3)c(F)c2)C(=O)O1 (some centres undefined)
Staphylococcus aureus [4]
  inhibition at 6 µg/mL: 65%

## CC(=O)NC[C@H]1CN(c2ccc(N3CCOC(C)(CCCOC(C)=O)C3)c(F)c2)C(=O)O1 (some centres undefined)
Staphylococcus aureus [3]
  MIC: > 32 µg/mL

## CC(=O)NC[C@H]1CN(c2ccc(N3CCOC(C)(CCCO)C3)c(F)c2)C(=O)O1 (some centres undefined)
Staphylococcus aureus [5]
  MIC: > 32 µg/mL

## CC(=O)NC[C@H]1CN(c2ccc(N3CCOC(C)(CCN(C)C)C3)c(F)c2)C(=O)O1 (some centres undefined)
Staphylococcus aureus [3]
  MIC: > 32 µg/mL

## CC(=O)NC[C@H]1CN(c2ccc(N3CCOC(C)(C)C3)c(F)c2)C(=O)O1
Staphylococcus aureus [5]
  MIC: 8 µg/mL (≈ 21.9 µM)

## CC(=O)NC[C@H]1CN(c2ccc(N3CCO[C@]4(CCCOC4)C3)c(F)c2)C(=O)O1
Staphylococcus aureus [3]
  MIC: 9 µg/mL (≈ 22.1 µM)
[6]
  solubility: > 48.49 µg/mL
[7]
  Stability: 89%
HepG2
  EC50: > 30 µM
Cytochrome P450 1A2
  INH: > 100 µM
Cytochrome P450 2C9
  INH: > 100 µM
Cytochrome P450 2C19
  INH: > 100 µM
Cytochrome P450 2D6
  INH: > 100 µM
Cytochrome P450 3A4
  INH: > 100 µM
[8]
  t1/2: 2.138 h

## C=CCC1(C)CN(c2ccc(N3C[C@H](CNC(C)=O)OC3=O)cc2F)CCO1 (some centres undefined)
Staphylococcus aureus [5]
  MIC: 16 µg/mL (≈ 40.9 µM)

## CC(=O)NC[C@H]1CN(c2ccc(N3CCO[C@@]4(CCCOC4)C3)c(F)c2)C(=O)O1
Staphylococcus aureus [5]
  MIC: 5 µg/mL (≈ 12.3 µM)
Staphylococcus aureus [3]
  MIC: 6 µg/mL (≈ 14.7 µM)
[6]
  solubility: > 52.15 µg/mL
[7]
  Stability: 94%
HepG2
  EC50: > 30 µM
Cytochrome P450 1A2
  INH: > 100 µM
Cytochrome P450 2C9
  INH: > 100 µM
Cytochrome P450 2C19
  INH: > 100 µM
Cytochrome P450 2D6
  INH: > 100 µM
Cytochrome P450 3A4
  INH: > 100 µM
[8]
  t1/2: 2.83 h

## CCCC1(CO)CN(c2ccc(N3C[C@H](CNC(C)=O)OC3=O)cc2F)CCO1 (some centres undefined)
Staphylococcus aureus [4]
  inhibition at 6 µg/mL: 48%

## CC(=O)NC[C@H]1CN(c2ccc(N3CCOC4(CCCOC4)C3)c(F)c2)C(=O)O1 (some centres undefined)
Staphylococcus aureus [3]
  MIC: 7 µg/mL (≈ 17.2 µM)

## CC(=O)NC[C@H]1CN(c2ccc(N3CCOC4(CCCN(C(C)=O)C4)C3)c(F)c2)C(=O)O1 (some centres undefined)
Staphylococcus aureus [9]
  inhibition at 6 µg/mL: 18%
Staphylococcus aureus [4]
  inhibition at 6 µg/mL: 18%

## CCCC1(C)CN(c2ccc(N3C[C@H](CNC(C)=O)OC3=O)cc2F)CCO1 (some centres undefined)
Staphylococcus aureus [5]
  MIC: 16 µg/mL (≈ 40.7 µM)

## CC(=O)NC[C@H]1CN(c2ccc(N3CCOC4(CCNC4)C3)c(F)c2)C(=O)O1 (some centres undefined)
Staphylococcus aureus [3]
  MIC: > 32 µg/mL

## C=CCC1(COCc2ccccc2)CN(c2ccc(N3C[C@H](CNC(C)=O)OC3=O)cc2F)CCO1 (some centres undefined)
Staphylococcus aureus [3]
  MIC: > 32 µg/mL

## CC(=O)NC[C@H]1CN(c2ccc(N3CCOC4(CCCNC4)C3)c(F)c2)C(=O)O1 (some centres undefined)
Staphylococcus aureus [3]
  MIC: > 32 µg/mL

## CC(=O)NC[C@H]1CN(c2ccc(N3CCN(C(=O)CO)CC3)c(F)c2)C(=O)O1 [EPEREZOLID]
Staphylococcus aureus [1]
  MIC: 2 µg/mL (≈ 5.07 µM)
[2]
  IC50: 4.2 µg/mL (≈ 10.6 µM)

## CC(=O)NC[C@H]1CN(c2ccc(N3CCOCC3)c(F)c2)C(=O)O1 [LINEZOLID]
[2]
  IC50: 12.8 µg/mL (≈ 37.9 µM)
Staphylococcus aureus [5]
  MIC: 1 µg/mL (≈ 2.96 µM)
[7]
  Stability: 98%
HepG2
  EC50: > 30 µM
Cytochrome P450 1A2
  INH: > 100 µM
Cytochrome P450 2C9
  INH: > 100 µM
Cytochrome P450 2C19
  INH: > 100 µM
Cytochrome P450 2D6
  INH: > 100 µM
Cytochrome P450 3A4
  INH: > 100 µM
[8]
  t1/2: > 3.613 h
